# CSN inh: CSN deneddylation inhibition; actives 0.38% (n = 360,000); inhibition, % at 12.5 µM; Purified CSN, SCF-Nedd8-OG deneddylation, fluorescence polarization; Q92905; AID 651999;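 active = pattern-corrected inhibition above about 35%, with an unprinted fluorescence ratio check between 0.5 and 1.5, limit read from the data, passing the limit was not always enough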;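 note: 0% = enzyme with substrate and 100% = substrate without enzyme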
#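 assay system = purified human Csn5 enzyme expressed in HEK293T cells | amount = 0.24 nM enzyme | buffer or medium = Tris/NaCl/DTT buffer, pH 7.5 | reagent = 10 nM SCFSkp2-Nedd8OG | compound = one concentration, 12.5 µM, 0.25% DMSO | times = 90 min reaction at room temperature | signal = FP | read-out basis = % inhibition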
# SENP1 inh: blocks the human SENP1 SUMO protease catalytic domain; recombinant SENP1 catalytic domain, CyPet-SUMO1-YPet FRET cleavage; inhibition, % at 10 µM; actives 0.21% (n = 360,000); AID 624204;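 active = inhibition at least 30% at 10 µM, raw YFP signal under a set limit, fluorescence ratio 0.5 to 1.5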;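 note: 0% = enzyme with DMSO and 100% = no enzyme wells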
#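 Compound: 10 µM single point, 0.5% DMSO; Test system: hSENP1 catalytic domain, recombinant; Timing: 50 min reaction at room temperature; Technique: FRET, CFP and YFP emission; Control set: no-enzyme wells low, DMSO-plus-enzyme wells high control.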
# Rpn11 inh: blocks the human proteasome subunit Rpn11. inhibition, % at 20 µM. O00487. AID 588493. actives 0.59% (n = 360,000). human 26S proteasome, Ub4-pepOG fluorescence polarization; 20S core pre-blocked with epoxomicin;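 active = inhibition at 20 µM, scaled to each plate's controls, above about 33%, limit read from the data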
# HNF4A DNA FP: change in binding of human HNF4 alpha to DNA. activity change, % at 10 µM. HNF4a-FITC DNA binding, fluorescence polarization, 1 h. actives 0.3% (n = 360,000); in the data active = activity change above about 30%, passing the limit was not always enough
# TPT1 inhibitor: blocks Candida albicans tRNA 2'-phosphotransferase. recombinant caTPT1, FP RNA substrate dephosphorylation. actives 0.81% (n = 300,000). AID 1962. inhibition, % at 5 µM;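 active = inhibition above the mean of all tested compounds plus 3 SD, set per screening campaign, cut at about 24% in these data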;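 note: plate controls were DMSO alone for no effect and ferristatin control at 100 nM for full effect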
# caTPT1 confirm: confirmation of Candida albicans TPT1 inhibitors; shares compounds with TPT1 inhibitor; recombinant caTPT1, fluorescence polarization, RNase T1 coupled; inhibition, % at 5 µM; actives 74% (n = 2,400); AID 2149;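 active = inhibition above the primary screen limit, the mean inhibition of all tested compounds plus 3 SD, cut at about 25% in these data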
# RNase T1 inh: blocks Aspergillus oryzae RNase T1, a TPT1 counter-screen | shares compounds with TPT1 inhibitor | RNase T1 cleavage, fluorescence polarization, 1536-well | actives 83% (n = 2,400) | inhibition, % at 5 µM;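 active = inhibition above the solvent-only control well mean plus 3 SD, limit set per screening run, cut at about 23% in these data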;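 note: plate controls were DMSO wells with enzyme for no effect and wells without RNase T1 for full effect; inhibitors block cleavage so intact labeled substrate keeps polarization high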
# Rpn11 inh conf: Rpn11 inhibition confirmation, single concentration | inhibition, % at 20 µM | shares compounds with Rpn11 inh | actives 29% (n = 1,900) | purified human 26S proteasome, Ub4-pepOG fluorescence polarization; proteasome pretreated with epoxomicin
# MMP-2 inh: counter-screen for RPN11 inhibitors: inhibition of human MMP-2 | shares compounds with Rpn11 inh | recombinant MMP-2, FRET peptide cleavage fluorescence | inhibition, % at 20 µM | actives 4% (n = 1,900);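 note: human MMP-2 activated beforehand with APMA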
# Target sequence (P08253 whole entry, looked up): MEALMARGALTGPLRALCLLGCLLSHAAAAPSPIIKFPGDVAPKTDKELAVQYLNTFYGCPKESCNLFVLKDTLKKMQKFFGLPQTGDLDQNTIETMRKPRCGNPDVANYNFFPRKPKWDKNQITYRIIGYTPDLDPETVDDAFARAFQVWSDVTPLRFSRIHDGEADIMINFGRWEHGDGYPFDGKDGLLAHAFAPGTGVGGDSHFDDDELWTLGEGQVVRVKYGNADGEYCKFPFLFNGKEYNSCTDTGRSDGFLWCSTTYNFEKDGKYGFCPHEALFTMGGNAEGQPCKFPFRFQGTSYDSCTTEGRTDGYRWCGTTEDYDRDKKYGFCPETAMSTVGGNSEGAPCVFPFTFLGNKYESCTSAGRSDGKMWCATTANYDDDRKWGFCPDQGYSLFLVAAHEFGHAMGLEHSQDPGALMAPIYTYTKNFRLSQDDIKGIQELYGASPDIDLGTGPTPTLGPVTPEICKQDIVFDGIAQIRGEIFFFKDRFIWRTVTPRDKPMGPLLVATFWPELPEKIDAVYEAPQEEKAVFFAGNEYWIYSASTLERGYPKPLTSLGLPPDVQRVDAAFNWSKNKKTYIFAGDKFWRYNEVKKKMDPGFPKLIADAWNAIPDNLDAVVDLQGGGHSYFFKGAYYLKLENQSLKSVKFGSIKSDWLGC
# Thrombin inh: blocks bovine thrombin, flagging nonselective RPN11 hits | shares compounds with Rpn11 inh | AID 602333 | bovine thrombin cleavage of Ub4-pepOG, fluorescence polarization | actives 13% (n = 1,900) | inhibition, % at 20 µM;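 active = mean inhibition at least 40% at 20 µM, or signal 3 deviations below plate average, so some actives read negative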;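 note: plate controls were thrombin with DMSO for no effect and buffer wells lacking thrombin for full effect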
# * marks the source's active call; other numbers are inactive results; · = no result shown; + = active, no number. Sampled rows, rich in hits. Any-hit rate of the full collection: about 1.6%. Cut-off read from the data, not from the text of the source, unless noted: active = inhibition above about 40%; inactive = the rest.
SMILES,CSN inh,SENP1 inh,Rpn11 inh,HNF4A DNA FP,TPT1 inhibitor,caTPT1 confirm,RNase T1 inh,Rpn11 inh conf,MMP-2 inh,Thrombin inh
Cc1ccccc1N=Cc1cc2c(cc1O)OC(N)=C(C#N)C2c1ccccc1 (centres undefined),13,-30,66*,35,53*,73*,82*,96*,5,93*
c1ccc(N2CCOCCOCCOCCOCC2)cc1,4,1,-4,-2,-6,·,·,·,·,·
Cc1ccc(-c2ccc(/C=C/C(=O)c3ccccc3)o2)cc1,-7,-24,76*,16,48*,77*,84*,28,-15,-2
O=C(C[n+]1ccc(C(=O)c2ccccc2)cc1)Nc1cccc([N+](=O)[O-])c1,0,-7,·,3,·,·,·,·,·,·
COC(=O)CN1C(=O)CSc2ccc(S(=O)(=O)N3CCC(C)CC3)cc21,-5,0,1,4,·,·,·,·,·,·
Cc1c(NC(=O)C2CCN(S(=O)(=O)c3ccc(Cl)cc3)CC2)c(=O)n(-c2ccccc2)n1C,-1,2,-4,6,4,·,·,·,·,·
CC(C)(C)C(=O)OCc1nc(-c2ccc(F)cc2)cs1,-1,2,-5,1,-1,·,·,·,·,·
COc1ccc2c(C)cc(SCC#N)nc2c1,13,-86,41*,12,41*,40*,49*,37,-64,19
CCc1c(-c2cccc(OC)c2)ncn1Cc1cccc(-c2ccccc2)c1,-3,3,·,-3,·,·,·,·,·,·
COC1(OC)N=C(N)C2(C#N)C(c3cccc(Oc4ccccc4)c3)C12C#N (centres undefined),-1,-3,10,0,2,·,·,·,·,·
CCOC(=O)c1c(CC(C)C)csc1/N=C/C1C(=O)CC(C)(C)CC1=O,36*,-28,48*,-3,61*,12,15,8,10,-9
N#CC(C#N)=Cc1ccc(-c2ccc(S(=O)(=O)N=C(N)N)cc2)o1,18,-45,46*,3,8,·,·,26,76*,11
N#Cc1ccccc1Cn1cc(/C=N/Nc2ccc([N+](=O)[O-])cn2)c2ccccc21,11,-22,60*,25,37*,82*,89*,34,-15,2
O=C1N/C(=C/c2ccc(N3CCCC3)cc2)C(=O)N1c1ccccc1,9,-26,41*,16,34*,49*,63*,3,-20,-7
COc1ccc(/C=C2\Oc3cc(OCC(=O)N4CCC[C@H]4CO)ccc3C2=O)c(OC)c1,12,-22,75*,19,65*,85*,93*,73*,-53,62*
CCOC(=O)c1nc2cc3n(c(CC(C)C)c-2c1C)CC(C)=C3C,9,-20,56*,14,13,·,·,18,6,14
COc1ccc(N=Nc2nc(-c3ccccc3)c(-c3ccccc3)[nH]2)cc1,10,37*,39*,20,31*,43*,56*,8,13,-6
COCCCn1c(=O)/c(=C\c2cccc(OC)c2OC)s/c1=C(/C#N)C(=O)Nc1ccc(C(=O)O)cc1,22,-44,102*,14,62*,73*,87*,46*,2,86*
O=c1nc(/C=C/c2cccn2-c2ccc([N+](=O)[O-])cc2)cc(C(F)(F)F)[nH]1,18,-22,40*,5,84*,47*,66*,29,18,15
Cn1c(-c2c(N)n(CCc3ccccc3)c3nc4ccccc4nc23)nc2ccccc21,4,-21,46*,22,38*,48*,60*,38,-2,29
O=[N+]([O-])c1ccc(N/N=C\c2cccn2-c2ccccc2)nc1,18,4,58*,34,88*,78*,90*,44*,-12,9
Cc1ccc(Oc2cc([N+](=O)[O-])cc3c2C(=O)Nc2ccccc2O3)cc1,34,26,49*,4,24*,36*,46*,51*,-18,63*
CC(=O)Nc1ccc(S(=O)(=O)N2CCN(C(=O)C3COc4ccccc4O3)CC2)cc1 (centres undefined),4,2,-14,3,-1,·,·,·,·,·
CC1=Nc2ccccc2/C1=C\c1nc(-c2ccccc2)oc1O,16,-21,44*,28,80*,99*,108*,43*,-5,22
CN(C)/N=C/C=C1\CCC/C(=C/c2cccs2)C1=O,15,34,95*,34,49*,56*,66*,33,-23,17
SMILES,CSN inh,SENP1 inh,Rpn11 inh,HNF4A DNA FP,TPT1 inhibitor,caTPT1 confirm,RNase T1 inh,Rpn11 inh conf,MMP-2 inh,Thrombin inh
O=C(N/N=C/c1c(O)n(-c2ccccc2Cl)c(=O)c2ccccc12)c1cccnc1,13,-39,·,33,·,·,·,·,·,·
CCn1cc(CCCC(=O)NCc2ccc(OC)cc2)c2ccccc21,-2,2,-3,4,·,·,·,·,·,·
CC1(C)CC(=O)C2=C(C1)OC(=O)CC2c1cccs1 (centres undefined),8,4,5,-3,-2,·,·,·,·,·
COc1ccc(N=NC2=C(O)CC(C)(C)CC2=O)c(OC)c1,31,69*,94*,51*,60*,61*,75*,88*,-8,69*
CC(=O)Nc1nc(C)c(Oc2ccccc2)c(=O)[nH]1,-5,-1,-11,1,0,·,·,·,·,·
CN(C)S(=O)(=O)c1ccc(C(=O)OCC(=O)N2CC3(C)CC2CC(C)(C)C3)cc1 (centres undefined),2,2,-6,0,·,·,·,·,·,·
COc1cccc(-n2c(SCC(N)=O)nc3ccccc3c2=O)c1,20,-10,66*,30,40*,60*,75*,56*,-4,19
Oc1ccccc1N=Nc1nc(-c2ccccc2)c(-c2ccccc2)[nH]1,5,48*,54*,23,46*,58*,69*,23,10,20
O=C(CC1Nc2ccccc2NC1=O)NCCc1ccccc1 (centres undefined),3,-63,34,7,-6,·,·,·,·,·
COc1cc(OC)c(OC)cc1/C=C/c1cc(C(F)(F)F)[nH]c(=O)n1,13,-26,65*,-4,73*,72*,81*,22,-14,3
